Measured values reported in publication PMC7187372 (Journal of Clinical Pharmacology, 2019).

What was measured:
[1] = higher; cited from earlier work
[2] = Simulation of steady-state exposure; parameters: species or system human
[3] = cited from earlier work
[4] = cited from earlier work; remark: listed apart in the source
[5] = cited from earlier work; remark: listed apart in the source
[6] = Population pharmacokinetic analysis; assay type: in vivo, human
Outline: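 Single-dose intensive plasma sampling to 120 h (B1371001) or 24 h (B1371002), sparse in B1371003; multiple-dose intensive in all. HPLC–MS/MS assay, LLOQ 0.200 ng/mL. SAEM/IMP estimation; proportional residual error on log concentrations; missing covariates imputed as population median.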

[7] = cited from earlier work; remark: listed apart in the source
[8] = cited from earlier work; remark: listed apart in the source
[9] = healthy subjects; cited from earlier work
[10] = Healthy volunteer population PK model; assay type: in vivo, human
Outline: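 Model built from noncancer subjects in studies B1371010 and B1371014 (n = 49; 1937 plasma concentrations). Structure: 2-compartment, first-order absorption and elimination, allometric body-weight scaling. Estimation by FOCEI. Food entered empirically as a linear covariate on ka. Residual error was proportional across all subjects. Intersubject variability is reported as CV (%).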

[11] = tested on: Hedgehog pathway marker glioma‐associated oncogene homolog 1 (GLI1); settings: plasma exposures at doses ≥100 mg QD; cited from earlier work
Ketoconazole = assay type: in vivo, human; settings: glasdegib 200-mg single dose, ketoconazole 400 mg daily, healthy subjects
[12] = glasdegib 200-mg single dose, ketoconazole 400 mg daily, healthy subjects
[13] = bootstrap median, 1000 resampled data sets
[14] = healthy volunteer model vs final model, higher
[15] = healthy volunteer model, n = 49, FOCEI

Cc1c(C(=O)Nc2ccc(N3C[C@@H](C)O[C@@H](C)C3)nc2)cccc1-c1ccc(OC(F)(F)F)cc1 [sonidegib, Sonidegib]
Clearance in healthy subjects relative to patients with cancer [1]: 3 fold

CN1CC[C@@H](NC(=O)Nc2ccc(C#N)cc2)C[C@@H]1c1nc2ccccc2[nH]1 [glasdegib, Glasdegib]
Exposure increase from CL/F reduction ([2]; 10th percentile baseline body weight vs 70 kg): ~1.1 fold
Simulated fold change in steady-state maximum concentration and area under the curve ([2]; 90th percentile baseline body weight): ~0.75
Exposure increase from CL/F reduction ([2]; 90th percentile baseline bone marrow blasts): ~1.1 fold
Increase in area under the curve ([2]; strong CYP3A inhibitors): ~1.4 fold
Radiolabeled dose recovered in feces (mean) ([3]; 100 mg dose): 41.7%
Radiolabeled dose recovered in urine (mean) ([3]; 100 mg dose): 48.9%
Renal contribution to elimination [3]: around 17%
Unchanged glasdegib recovered in feces ([3]; of the 100 mg dose): 19.5%
Unchanged glasdegib recovered in urine ([3]; of the 100 mg dose): 17.2%
Plasma exposures with a strong CYP3A inhibitor [4]: increased
Increase in AUC extrapolated to infinity with ketoconazole vs glasdegib alone [4, 12]: 140%
Increase in maximum plasma concentration with ketoconazole vs glasdegib alone [4, 12]: 40%
Dose proportionality of plasma exposure ([5]; 5-600 mg QD, single and multiple daily dosing): dose‐proportional increase in plasma exposure
Maximum tolerated dose (MTD) ([5]; oral, patients): 400 mg QD
Residual error, proportional error, Hematologic ([6]; bootstrap median): 65.7%
Residual error, proportional error, Solid tumors ([6]; bootstrap median): 59.3%
CL/F [6, 13]: 6.23 L/h
Q/F [6, 13]: 1.58 L/h
Vc/F [6, 13]: 3.52 L
Vp/F [6, 13]: 296.04 L
ka [6, 13]: 0.06 hour^–1
θBPBL [6, 13]: –0.004
θCYPmod [6, 13]: –0.18
θCYPstrong [6, 13]: –0.31
θWNCL [6, 13]: 0.41
θsolid on Q/F [6, 13]: –0.69
θsolid on Vp/F [6, 13]: –0.81
Effect of age, sex, race and hepatic function on glasdegib PK parameters ([6]; covariate analysis): not found to be significant covariates
Residual error, proportional error, Hematologic ([6]; final model estimate): 65.8%
Residual error, proportional error, Solid tumors ([6]; final model estimate): 59.5%
Change in CL/F per 1% change in baseline percentage bone marrow blasts ([6]; from population median 38.2%, CL/F decreases as blasts increase): 0.4%
Plasma exposures with a strong CYP3A4 inducer [7]: decreased
Absolute oral bioavailability [8]: 77.12%
Effect of high-fat meal or proton pump inhibitors on PK [9]: not affected in a clinically relevant manner
Intersubject variability CL/F ([10]; healthy volunteer model): 19.6% (5.8%)
Intersubject variability Vc/F ([10]; healthy volunteer model): 11.0% (52.0%)
Intersubject variability ka ([10]; healthy volunteer model): 53.4% (10.6%)
CL/F in healthy subjects relative to patients with cancer [10, 14]: > 1.6 fold
ka in healthy subjects relative to patients with cancer [10, 14]: over 13 fold
Residual error, proportional error ([10]; healthy volunteer model, all subjects): 58.6%
CL/F [10, 15]: 10.1 (4.1%) L/h
Q/F [10, 15]: 1.92 (11.4%) L/h
Vc/F [10, 15]: 112 (4.1%) L
Vp/F [10, 15]: 53.5 (6.9%) L
ka [10, 15]: 0.79 (8.9%) hour^–1
Intersubject variability Q/F ([10]; healthy volunteer model, FIXED): 3.2% FIXED
Intersubject variability Vp/F ([10]; healthy volunteer model, FIXED): 3.2% FIXED
Downregulation of GLI1 [11]: robust and consistent
Decrease in CL/F with ketoconazole (Ketoconazole): 58%
